Laboratory results reported in ChEMBL document CHEMBL5303300, “EUbOPEN Chemogenomics Library - Multiplex” (2023).
Several values for one entry are separate records, joined by “and”; a condition that tells them apart may be missing. Identical values can stand only once.

System: Fibroblast
Test: Multiplex assay against human fibroblast
Assay type: toxicity, cell-based
Conditions: number of replicates 2
Summary of the method: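 With compound added, live cells were imaged on a CQ1 microscope at 37°C and 5% CO2; staining with Hoechst33342, BioTracker Green Microtubule Cytoskeleton Dye, MitoTracker Red and Annexin V Alexa Fluor 680 had been done at seeding. The CellPathfinder machine-learning gating scheme split cells into Hoechst high-intensity objects or normal cells, normal cells into healthy, pyknosed or fragmented nuclei, and pyknosed cells into mitotic or apoptotic. The tubulin, mitochondrial-mass and membrane-permeability phenotypes are per cents of healthy-nucleus cells.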

[1] = 12 h, 1 µM, compound concentration 1 uM
[2] = 12 h, 10 µM, compound concentration 10 uM
[3] = 24 h, 1 µM, compound concentration 1 uM
[4] = 24 h, 10 µM, compound concentration 10 uM
[5] = 48 h, 1 µM, compound concentration 1 uM
[6] = 48 h, 10 µM, compound concentration 10 uM

## CS(=O)(=O)c1ccc(C(=O)Nc2cccc(COc3ccc(Br)cc3CN3CC[C@@H](O)C3)c2)c(Cl)c1.O=CO
[1]
  Population Apoptotic (%): 41% and 38%
  Population Fragmented Nuclei (%): 8%
  Population Healthy Nuclei (%): 61% and 73%
  Population Hoechst High Intensity Objects (%): 0%
  Population Mitotic Cells (%): 58% and 61%
  Population Normal (%): 100%
  Population Pyknosed Nuclei (%): 18%
  Total Cell Count: 146 and 167
[2]
  Population Apoptotic (%): 50% and 40%
  Population Fragmented Nuclei (%): 18% and 16%
  Population Healthy Nuclei (%): 55% and 61%
  Population Hoechst High Intensity Objects (%): 0%
  Population Mitotic Cells (%): 49% and 59%
  Population Normal (%): 100%
  Population Pyknosed Nuclei (%): 25% and 22%
  Total Cell Count: 224 and 280
[3]
  Population Apoptotic (%): 60% and 46%
  Population Fragmented Nuclei (%): 14% and 15%
  Population Healthy Nuclei (%): 63% and 67%
  Population Hoechst High Intensity Objects (%): 0%
  Population Mitotic Cells (%): 40% and 53%
  Population Normal (%): 100%
  Population Pyknosed Nuclei (%): 22% and 17%
  Total Cell Count: 156 and 186
[4]
  Population Apoptotic (%): 72% and 79%
  Population Fragmented Nuclei (%): 28% and 23%
  Population Healthy Nuclei (%): 52% and 63%
  Population Hoechst High Intensity Objects (%): 1% and 0%
  Population Mitotic Cells (%): 27% and 20%
  Population Pyknosed Nuclei (%): 18% and 13%
  Total Cell Count: 262 and 331
[5]
  Population Apoptotic (%): 71% and 57%
  Population Fragmented Nuclei (%): 18% and 16%
  Population Healthy Nuclei (%): 62% and 67%
  Population Hoechst High Intensity Objects (%): 0%
  Population Mitotic Cells (%): 28% and 42%
  Population Normal (%): 100%
  Population Pyknosed Nuclei (%): 18% and 15%
  Total Cell Count: 154 and 164
[6]
  Population Apoptotic (%): 84% and 82%
  Population Fragmented Nuclei (%): 32% and 30%
  Population Healthy Nuclei (%): 56% and 58%
  Population Hoechst High Intensity Objects (%): 1% and 0%
  Population Mitotic Cells (%): 15% and 17%
  Population Normal (%): 100%
  Population Pyknosed Nuclei (%): 10%
  Total Cell Count: 300 and 395

## C[C@@H](Oc1cc(-n2cnc3ccc(OC4CCN(C)CC4)cc32)sc1C(N)=O)c1ccccc1Cl [GSK-579289A]
[1]
  Population Apoptotic (%): 45% and 36%
  Population Fragmented Nuclei (%): 21% and 15%
  Population Healthy Nuclei (%): 62% and 60%
  Population Hoechst High Intensity Objects (%): 0%
  Population Membrane Permeable-Phenotype (%): 7% and 10%
  Population Mitochondria Different-Phenotype (%): 1% and 3%
  Population Mitotic Cells (%): 54% and 63%
  Population Normal (%): 99% and 100%
  Population Pyknosed Nuclei (%): 15% and 24%
  Population Tubulin-Different-Phenotype (%): 40% and 48%
  Total Cell Count: 296 and 182
[2]
  Population Apoptotic (%): 40% and 46%
  Population Fragmented Nuclei (%): 13% and 23%
  Population Healthy Nuclei (%): 60% and 59%
  Population Hoechst High Intensity Objects (%): 0%
  Population Membrane Permeable-Phenotype (%): 5% and 13%
  Population Mitochondria Different-Phenotype (%): 12% and 13%
  Population Mitotic Cells (%): 59% and 53%
  Population Normal (%): 100%
  Population Pyknosed Nuclei (%): 26% and 17%
  Population Tubulin-Different-Phenotype (%): 84% and 85%
  Total Cell Count: 323 and 282
[3]
  Population Apoptotic (%): 54% and 58%
  Population Fragmented Nuclei (%): 18% and 23%
  Population Healthy Nuclei (%): 63% and 57%
  Population Hoechst High Intensity Objects (%): 1% and 0%
  Population Membrane Permeable-Phenotype (%): 3% and 2%
  Population Mitochondria Different-Phenotype (%): 3% and 5%
  Population Mitotic Cells (%): 45% and 41%
  Population Normal (%): 98% and 99%
  Population Pyknosed Nuclei (%): 18% and 19%
  Population Tubulin-Different-Phenotype (%): 43% and 40%
  Total Cell Count: 282 and 205
[4]
  Population Apoptotic (%): 79% and 73%
  Population Fragmented Nuclei (%): 16% and 25%
  Population Healthy Nuclei (%): 46% and 50%
  Population Hoechst High Intensity Objects (%): 0%
  Population Membrane Permeable-Phenotype (%): 2% and 6%
  Population Mitochondria Different-Phenotype (%): 38% and 39%
  Population Mitotic Cells (%): 20% and 26%
  Population Normal (%): 100% and 99%
  Population Pyknosed Nuclei (%): 37% and 23%
  Population Tubulin-Different-Phenotype (%): 88% and 92%
  Total Cell Count: 281 and 274
[5]
  Population Apoptotic (%): 65% and 85%
  Population Fragmented Nuclei (%): 21% and 25%
  Population Healthy Nuclei (%): 64% and 61%
  Population Hoechst High Intensity Objects (%): 1% and 0%
  Population Membrane Permeable-Phenotype (%): 4%
  Population Mitochondria Different-Phenotype (%): 2% and 5%
  Population Mitotic Cells (%): 34% and 14%
  Population Normal (%): 98% and 99%
  Population Pyknosed Nuclei (%): 14% and 12%
  Population Tubulin-Different-Phenotype (%): 44% and 38%
  Total Cell Count: 307 and 222
[6]
  Population Apoptotic (%): 97% and 94%
  Population Fragmented Nuclei (%): 18% and 24%
  Population Healthy Nuclei (%): 22% and 18%
  Population Hoechst High Intensity Objects (%): 1% and 0%
  Population Mitochondria Different-Phenotype (%): 46% and 48%
  Population Mitotic Cells (%): 2% and 5%
  Population Normal (%): 98% and 99%
  Population Pyknosed Nuclei (%): 58% and 57%
  Population Tubulin-Different-Phenotype (%): 77% and 93%
  Total Cell Count: 199 and 171
